The target of experiment [1] is T1, Amyloid-beta precursor protein (Homo sapiens, UniProt P05067). In words: Inhibition of amyloid beta (1 to 42)-induced paralysis in transgenic Caenorhabditis elegans CL4176 expressing human amyloid beta (1 to 42) assessed as paralyzed worms at 200 uM treated for 49 hrs at 25 degreeC by microscopic analysis (reference value: 87 %). Also noted: scale not given: the % may be the effect or the level left.

In experiment [2] the target is T1, Amyloid-beta precursor protein. Kind of experiment: Inhibition of self-induced aggregation amyloid beta (1 to 42) (unknown origin) assessed as reduction in fibril formation incubated for 24 hrs by Thioflavin T based fluorometric assay. In outline:
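Aβ42 (20 µM) mixed with compound (0.1–100 µM), with or without Zn2+ (20 µM), in Tris-HCl pH 7.4, incubated at 37 °C for 24 h. ThT (5 µM) added, fluorescence read at ex 450/em 485 nm.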

Experiment [3] has the same target. Kind of experiment: Inhibition of amyloid beta (1 to 42)-induced paralysis in transgenic Caenorhabditis elegans GMC101 expressing human amyloid beta (1 to 42) assessed as paralyzed worms at 50 uM measured after 92 hrs by microscopic analysis relative to control. Also noted: scale not given: the % may be the effect or the level left.
The target is the same in experiment [4]. Kind of experiment: Inhibition of amyloid beta (1 to 42)-induced paralysis in transgenic Caenorhabditis elegans CL4176 L3 expressing human amyloid beta (1 to 42) assessed as reduction in fluorescence intensity at 50 to 200 uM incubated for 2 days by thiofavin-T based fluorescence microscopic analysis. The settings on record: dose microM 50-200, time 2.0 day. In outline: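 CL4176 L3 worms kept on compound plates (50, 100, 200 µM) at 25 °C for 2 days. Stained with ThT (10 µM) for 5 min, held 2 h on NGM without OP50, then mounted on 2% agarose pads. Fluorescence imaged at ex 488/em 500–530 nm, in triplicate with 15–20 worms per group.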

Activity calls are given as the source filed them. The rule behind the calls is not given here.

T1 sequence (P05067 whole entry): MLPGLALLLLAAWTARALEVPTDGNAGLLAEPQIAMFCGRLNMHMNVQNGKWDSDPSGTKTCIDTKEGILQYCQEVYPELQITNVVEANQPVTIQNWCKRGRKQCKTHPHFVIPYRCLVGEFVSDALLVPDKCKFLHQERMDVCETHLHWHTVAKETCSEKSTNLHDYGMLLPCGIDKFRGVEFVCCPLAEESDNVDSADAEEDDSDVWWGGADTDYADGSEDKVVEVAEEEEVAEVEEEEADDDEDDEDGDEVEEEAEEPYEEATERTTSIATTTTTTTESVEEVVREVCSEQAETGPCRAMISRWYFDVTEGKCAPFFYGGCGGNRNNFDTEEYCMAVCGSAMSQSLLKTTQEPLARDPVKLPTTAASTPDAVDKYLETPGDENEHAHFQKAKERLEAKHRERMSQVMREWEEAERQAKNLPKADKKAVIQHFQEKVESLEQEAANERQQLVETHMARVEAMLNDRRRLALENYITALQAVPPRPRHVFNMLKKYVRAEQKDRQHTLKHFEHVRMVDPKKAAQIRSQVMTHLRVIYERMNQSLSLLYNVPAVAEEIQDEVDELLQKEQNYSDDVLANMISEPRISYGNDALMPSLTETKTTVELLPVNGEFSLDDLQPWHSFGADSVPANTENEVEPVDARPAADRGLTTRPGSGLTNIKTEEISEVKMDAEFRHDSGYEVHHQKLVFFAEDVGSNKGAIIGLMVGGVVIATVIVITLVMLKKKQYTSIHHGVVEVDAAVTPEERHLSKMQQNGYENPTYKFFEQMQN

As usually defined, the IC50 is the concentration that inhibits the measured activity by half. As to `Oc1cc(CN(Cc2ccccn2)Cc2ccccn2)cc(C[P+](c2ccccc2)(c2ccccc2)c2ccccc2)c1.[Br-]`, the Activity in experiment [1] came to 35%; in experiment [3] it was 74%. Also, the IC50 in experiment [2] worked out at 12.5 µM. Moreover, the inhibition result in experiment [2] is “Dose-dependent effect”. The inhibition entry in experiment [4] was “Active”.

Source of the values: ChEMBL document CHEMBL4665634, “Inhibiting Aβ toxicity in Alzheimer's disease by a pyridine amine derivative” (Eur J Med Chem, 2019).
